Reference: ChEMBL document CHEMBL1131067, “Tolerance in the replacement of the benzhydrylic O atom in 4-[2-(diphenylmethoxy)ethyl]-1-benzylpiperidine derivatives by an N atom: development of new-generation potent and selective N-analogue molecules for the dopamine transporter” (J Med Chem, 1998)

Key:
[1] = biological target: T1, Sodium-dependent dopamine transporter (Homo sapiens, UniProt Q01959); assay: Affinity was evaluated using [3H]WIN-35428 (radioligand) on Cloned human Dopamine transporter expressed in HEK cells; format: cell-based, HEK293
[2] = biological target: Sodium-dependent serotonin transporter (Homo sapiens, UniProt P31645); assay: Affinity was evaluated using [3H]citalopram (radioligand) on human serotonin transporter expressed in HEK cells; format: cell-based, HEK293
[3] = biological target: Sodium-dependent dopamine transporter (Rattus norvegicus, UniProt P23977); assay: IC50 value was evaluated using [3H]WIN-35428 (radioligand) on Dopamine transporter in rat striatum.; format: tissue-based
[4] = biological target: T1, Sodium-dependent dopamine transporter; assay: Affinity was evaluated using [3H]DA (radioligand) on Cloned human Dopamine transporter expressed in HEK cells; format: cell-based, HEK293
Method in brief: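 HEK-293 cells stably expressing cloned hDAT, suspended intact; preincubated with inhibitor 15 min at room temperature in pH 7.4 Na phosphate/NaCl/KCl/MgSO4/glucose/CaCl2 buffer with 0.1 mM tropolone, then [3H]dopamine added for 8 min more; ended with ice-cold buffer. Compounds from DMSO stocks, 0.5% final DMSO, at least five concentrations.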

[5] = biological target: Sodium-dependent serotonin transporter (Rattus norvegicus, UniProt P31652); assay: IC50 value was evaluated using [3H]citalopram (radioligand) on serotonin transporter in rat striatum.; format: tissue-based
Sequence of Sodium-dependent serotonin transporter (Rattus norvegicus, UniProt P31652) (P31652 whole entry): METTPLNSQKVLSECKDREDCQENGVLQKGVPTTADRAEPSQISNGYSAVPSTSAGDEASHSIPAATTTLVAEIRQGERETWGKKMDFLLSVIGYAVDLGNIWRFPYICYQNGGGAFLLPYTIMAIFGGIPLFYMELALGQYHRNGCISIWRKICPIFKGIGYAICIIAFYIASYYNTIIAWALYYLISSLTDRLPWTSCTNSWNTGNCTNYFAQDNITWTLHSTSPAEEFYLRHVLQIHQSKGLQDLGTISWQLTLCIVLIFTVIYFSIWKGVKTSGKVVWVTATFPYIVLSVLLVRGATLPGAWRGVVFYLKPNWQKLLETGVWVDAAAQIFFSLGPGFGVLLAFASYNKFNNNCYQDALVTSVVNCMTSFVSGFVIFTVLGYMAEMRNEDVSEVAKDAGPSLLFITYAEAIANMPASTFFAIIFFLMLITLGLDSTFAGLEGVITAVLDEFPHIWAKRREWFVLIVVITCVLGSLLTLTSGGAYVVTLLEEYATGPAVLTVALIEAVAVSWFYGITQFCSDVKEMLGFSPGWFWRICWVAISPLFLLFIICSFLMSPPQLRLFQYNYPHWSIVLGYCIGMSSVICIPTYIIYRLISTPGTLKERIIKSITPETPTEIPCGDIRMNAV

T1 sequence (Q01959 whole entry): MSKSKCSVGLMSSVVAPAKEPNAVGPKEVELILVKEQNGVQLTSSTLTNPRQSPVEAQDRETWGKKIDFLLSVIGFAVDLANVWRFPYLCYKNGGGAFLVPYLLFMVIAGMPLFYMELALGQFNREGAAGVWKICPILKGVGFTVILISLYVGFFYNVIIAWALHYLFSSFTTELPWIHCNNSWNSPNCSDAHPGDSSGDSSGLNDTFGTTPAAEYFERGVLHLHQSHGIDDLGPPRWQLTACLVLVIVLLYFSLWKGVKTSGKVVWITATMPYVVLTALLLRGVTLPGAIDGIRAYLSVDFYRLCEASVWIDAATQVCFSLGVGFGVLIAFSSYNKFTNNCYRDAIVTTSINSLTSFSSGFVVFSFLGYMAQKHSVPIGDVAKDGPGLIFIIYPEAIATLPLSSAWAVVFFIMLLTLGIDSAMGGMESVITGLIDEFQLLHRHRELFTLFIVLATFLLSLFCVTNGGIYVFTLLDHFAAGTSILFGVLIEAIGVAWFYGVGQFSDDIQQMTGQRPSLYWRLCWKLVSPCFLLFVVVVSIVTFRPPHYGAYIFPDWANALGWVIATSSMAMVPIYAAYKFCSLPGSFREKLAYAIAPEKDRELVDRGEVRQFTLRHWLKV
Sequence of Sodium-dependent serotonin transporter (Homo sapiens, UniProt P31645) (P31645 whole entry): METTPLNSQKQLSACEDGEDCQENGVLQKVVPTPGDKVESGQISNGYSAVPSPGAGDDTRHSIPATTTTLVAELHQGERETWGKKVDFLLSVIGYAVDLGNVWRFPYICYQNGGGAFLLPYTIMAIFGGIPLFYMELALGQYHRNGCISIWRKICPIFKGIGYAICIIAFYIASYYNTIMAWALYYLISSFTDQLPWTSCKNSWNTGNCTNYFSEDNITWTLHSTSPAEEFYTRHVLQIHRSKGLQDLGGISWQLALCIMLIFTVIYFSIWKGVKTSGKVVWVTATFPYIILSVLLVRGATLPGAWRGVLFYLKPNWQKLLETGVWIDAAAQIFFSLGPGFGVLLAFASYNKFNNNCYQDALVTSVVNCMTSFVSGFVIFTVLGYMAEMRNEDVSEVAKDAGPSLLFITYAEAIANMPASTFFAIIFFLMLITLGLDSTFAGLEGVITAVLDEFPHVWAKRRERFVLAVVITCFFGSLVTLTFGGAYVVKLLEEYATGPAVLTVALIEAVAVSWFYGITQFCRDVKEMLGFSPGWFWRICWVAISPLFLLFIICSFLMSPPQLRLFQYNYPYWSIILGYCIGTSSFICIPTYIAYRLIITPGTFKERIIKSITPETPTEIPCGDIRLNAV
Sequence of Sodium-dependent dopamine transporter (Rattus norvegicus, UniProt P23977) (P23977 whole entry): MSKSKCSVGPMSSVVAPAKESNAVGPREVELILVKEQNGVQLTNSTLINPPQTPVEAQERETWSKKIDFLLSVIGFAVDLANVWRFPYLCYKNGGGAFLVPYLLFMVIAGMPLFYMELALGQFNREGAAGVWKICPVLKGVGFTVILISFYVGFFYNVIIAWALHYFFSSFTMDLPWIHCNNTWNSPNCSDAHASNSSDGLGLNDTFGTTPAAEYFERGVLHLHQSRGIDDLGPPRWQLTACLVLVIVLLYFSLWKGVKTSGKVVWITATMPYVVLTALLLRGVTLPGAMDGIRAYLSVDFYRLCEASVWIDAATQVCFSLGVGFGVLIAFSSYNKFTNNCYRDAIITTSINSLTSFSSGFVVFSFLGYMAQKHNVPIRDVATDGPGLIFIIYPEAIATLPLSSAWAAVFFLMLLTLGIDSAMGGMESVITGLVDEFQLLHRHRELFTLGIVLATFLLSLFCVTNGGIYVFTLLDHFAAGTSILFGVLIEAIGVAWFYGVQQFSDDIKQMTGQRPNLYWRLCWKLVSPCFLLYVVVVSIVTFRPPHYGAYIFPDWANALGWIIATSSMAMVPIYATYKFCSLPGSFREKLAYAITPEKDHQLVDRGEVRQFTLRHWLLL

Row | SMILES | IC50 [1] | IC50 [2] | IC50 [3] | IC50 [4] | IC50 [5]
1 | O=C(CC1CCN(Cc2ccc(F)cc2)CC1)NC(c1ccccc1)c1ccccc1 | 3210 nM | 49200 nM | – | – | –
2 | Fc1ccc(CN2CCC(CCNC(c3ccccc3)c3ccccc3)CC2)cc1 | 30 nM | 5850 nM | 9.4 nM | 32 nM | 585 nM
3 | Fc1ccc(CN2CCC(CCOC(c3ccccc3)c3ccccc3)CC2)cc1 | 37.6 nM | – | – | – | –
4 | Fc1ccc(C(OCCC2CCN(Cc3ccccc3)CC2)c2ccc(F)cc2)cc1 | 35 nM | – | – | – | –
5 | Fc1ccc(C(NCCC2CCN(Cc3ccccc3)CC2)c2ccc(F)cc2)cc1 | 33 nM | 10700 nM | – | 58 nM | –
